In ChEMBL document CHEMBL3351544, “Discovery of (S)-1-(1-(Imidazo[1,2-a]pyridin-6-yl)ethyl)-6-(1-methyl-1H-pyrazol-4-yl)-1H-[1,2,3]triazolo[4,5-b]pyrazine (volitinib) as a highly potent and selective mesenchymal-epithelial transition factor (c-Met) inhibitor in clinical development for treatment of cancer” (J Med Chem, 2014):
Values after ≈ are worked out from the molar mass of the structure shown. Blank lines part the entries; values can stand above or below the compound they belong to.

Key:
[1] = tested on: NCI-H441; assay: Antiproliferative activity against human NCI-H441 cells assessed as HGF-induced proliferation after 72 hrs by MTT assay; conditions: NCI-H441, 72 h
[2] = Metabolic stability in mouse liver microsomes assessed as compound remaining at 1 uM after 30 mins; format: ADME; conditions: read-out: Stability
Outline: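 Compound at 1 µM incubated in duplicate with mouse liver microsomes (0.5 mg/mL). Final 3 mM MgCl2 and 1 mM EDTA, NADPH-regenerating system in 50 mM potassium phosphate, pH 7.4. Incubated at 37 °C for 0 and 30 min, DMSO at most 0.1%. Quenched with cold acetonitrile containing internal standard, centrifuged, supernatant analysed. Reported as % parent remaining.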

[3] = Solubility of the compound in aqueous buffer at pH 7.4 by HPLC method; format: physicochemical
Outline: (§1)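 Excess solid shaken 48 h at 20 °C in pH 1.2 KCl/HCl buffer or pH 7.4 sodium phosphate buffer. Centrifuged 10 min at 4000 rpm, supernatant diluted in mobile phase and quantified by HPLC.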

[4] = Solubility of the compound in aqueous buffer at pH 1.2 by HPLC method; format: physicochemical; outline: as §1
[5] = target: T1, Hepatocyte growth factor receptor (Homo sapiens, UniProt P08581); assay: Inhibition of c-Met (unknown origin) using Poly E4Y substrate and ATP incubated for 45 mins by fluorescence polarization assay
[6] = target: T1, Hepatocyte growth factor receptor; assay: Inhibition of c-Met autophosphorylation in human NCI-H441 cells for 1 hr by ELISA; format: cell-based
[7] = Plasma clearance in ICR mouse at 2.5 mg/kg, iv; format: ADME, organism-based; design: dose 2.5 mg/kg, route intravenous
Outline: (§2)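 Male ICR mice, n=3, given 2.5 mg/kg iv in saline containing 10% Solutol HS 15, 10% ethanol and 0.25% DMSO. Blood sampled at staggered times from 5 min to 24 h. Plasma concentrations measured by LC/MS/MS. Parameters derived from the iv dosing.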

[8] = Apparent volume of distribution in ICR mouse at 2.5 mg/kg, iv; format: ADME, organism-based; design: dose 2.5 mg/kg, route intravenous; conditions: in vivo, read-out: Vz; outline: as §2
[9] = Half life in ICR mouse at 14.1 mg/kg, po; format: ADME, organism-based; design: dose 14.1 mg/kg, route oral; conditions: in vivo
Outline: (§3)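 Male ICR mice, n=3. Oral dose 14.1 mg/kg as a suspension in 0.5% CMC acidified with HCl to pH 2.1. Paired iv arm at 2.5 mg/kg in saline with 10% Solutol HS 15, 10% ethanol and 0.25% DMSO. Staggered blood sampling between 5 min and 24 h post-dose. Plasma levels measured by LC/MS/MS.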

[10] = Cmax in ICR mouse at 14.1 mg/kg, po; format: ADME, organism-based; design: dose 14.1 mg/kg, route oral; conditions: in vivo; outline: as §3
[11] = AUC (0 to 8 hrs) in ICR mouse at 14.1 mg/kg, po; format: ADME, organism-based; design: time < 8 hr, dose 14.1 mg/kg, route oral; conditions: plasma; outline: as §3
[12] = Oral bioavailability in ICR mouse at 14.1 mg/kg; format: ADME, organism-based; conditions: in vivo; outline: as §3
[13] = Antitumor activity against human U87MG cells xenografted in mouse model assessed as tumor growth inhibition at 1 mg/kg, po once daily up to 21 days; format: functional, U-87MG ATCC; conditions: U-87 MG, 504 h, read-out: TGI
Outline: (§4)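 Female athymic nude mice, 6-8 weeks old, inoculated in the flank with 3×10^6 U87MG glioma cells. Randomised once tumours reached 200 mm3. Dosed orally once daily for 21 days in 0.5% CMC-Na, pH 2.1, against vehicle controls. Tumour size measured 2-3 times weekly; volume = L×W²/2. %TGI from change in mean volume, first to last treatment day. Body weight recorded.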

[14] = Antitumor activity against human U87MG cells xenografted in mouse model assessed as tumor growth inhibition at 2.5 mg/kg, po once daily up to 21 days; format: functional, U-87MG ATCC; conditions: U-87 MG, 504 h, read-out: TGI; outline: as §4
[15] = Antitumor activity against human U87MG cells xenografted in mouse model assessed as tumor growth inhibition at 10 mg/kg, po once daily up to 21 days; format: functional, U-87MG ATCC; conditions: U-87 MG, 504 h, read-out: TGI; outline: as §4
[16] = Metabolic stability in human liver S9 fraction assessed as compound remaining in presence of NADPH at 1 mg/mL after 60 mins by LC-MS/PDA analysis; format: ADME, subcellular; conditions: read-out: Stability
Outline: (§5)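 Compound incubated at 37 °C for 0 and 60 min with human liver S9 (1 mg/ml). Buffer was 50 mM potassium phosphate, pH 7.4, with 3 mM MgCl2 and 1 mM EDTA, with or without an NADPH-regenerating system. Stopped with ice-cold acetonitrile, supernatant dried and reconstituted in 50% methanol. Analysed by LC-MSn/PDA; relative amounts estimated from UV peak intensity at 348 nm.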

[17] = Metabolic stability in human liver S9 fraction assessed as compound remaining in absence of NADPH at 1 mg/mL after 60 mins by LC-MS/PDA analysis; format: ADME; conditions: read-out: Stability; outline: as §5
[18] = tested on: Mus musculus; assay: Inhibition of c-Met autophosphorylation in mouse xenografted with human NCI-H441 cells at 3 mg/kg, po administered as single doss after 6 hrs by ELISA method; format: functional; conditions: NCI-H441, 6 h
Outline: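 Female athymic mice, 6-8 weeks old, n=4, co-implanted subcutaneously with 2×10^6 NCI-H441 cells and 1×10^6 HGF-secreting MRC-5 cells. At 300 mm3, about two weeks, given a single 3 mg/kg oral dose in 0.5% CMC, pH 2.1. Tumours harvested at 6 h and homogenised in lysis buffer with phosphatase and protease inhibitors. Phospho-Met and total Met measured by ELISA, compared with vehicle.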

[19] = tested on: U-87MG ATCC; assay: Antitumor activity against human U87MG cells xenografted in mouse model assessed as tumor growth inhibition at 1 to 10 mg/kg, po once daily up to 21 days; format: functional, organism-based
Outline: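 Female athymic nude mice (6-8 weeks) inoculated in the flank with U87MG glioma cells (3×10^6/mouse). At 200 mm3 tumours, randomized to vehicle or treatment. Oral dosing once daily at 1.0, 2.5 and 10.0 mg/kg in 0.5% CMC-Na, pH 2.1, for 21 days. Tumour size measured 2-3 times weekly, TV=(L×W²)/2. %TGI from mean volume change from first to last treatment day versus vehicle.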

[20] = tested on: Mus musculus; assay: Toxicity in human U87MG cells xenografted mouse model assessed as body weight loss at 1 to 10 mg/kg, po once daily up to 21 days; format: organism-based, U-87MG ATCC; design: dose 1-10 mg/kg, route oral; conditions: in vivo, 504 h; outline: as §4

solubility [3]: 0.02 mg/mL (≈ 0.0553 mM)
solubility [4]: 20.9 mg/mL (≈ 57.8 mM)
SMILES: C[C@@H](c1ccc2nccn2c1)n1nnc2nc(O)c(-c3cnn(C)c3)nc21

IC50 [1]: 66 nM
remaining at 0.5 h, 1 µM [2]: 93.3%
clearance [7]: 21.5 mL/min/kg
Vd [8]: 2.4 L/kg
half-life [9]: 3.7 h
Cmax [10]: 1920 ng/mL
AUC(0-t) at 8 h [11]: 7000 ng·h/mL
bioavailability [12]: 90.8%
SMILES: OCCn1cc(-c2cnc3nnn(Cc4ccn5nccc5c4)c3n2)cn1

IC50 [1]: 104 nM
SMILES: FC(F)(F)Cn1cc(-c2cnc3nnn(Cc4ccc5nccn5c4)c3n2)cn1

IC50 [1]: 165 nM
SMILES: C[C@H](c1ccn2nccc2c1)n1nnc2ncc(-c3cnn(CCO)c3)nc21

IC50 [1]: 178 nM
remaining at 0.5 h, 1 µM [2]: 19.4%
SMILES: Cn1cc(-c2cnc3nnn(Cc4cc5[nH]ncc5s4)c3n2)cn1

IC50 [1]: 443 nM
SMILES: Cn1cc(-c2cnc3nnn(Cc4ccc5nccn5n4)c3n2)cn1

IC50 [1]: 73 nM
remaining at 0.5 h, 1 µM [2]: 70.8%
clearance [7]: 71.3 mL/min/kg
Vd [8]: 5.4 L/kg
half-life [9]: 1.3 h
Cmax [10]: 1380 ng/mL
AUC(0-t) at 8 h [11]: 1070 ng·h/mL
bioavailability [12]: 46%
SMILES: Cn1cc(-c2cnc3nnn(Cc4ccc5nccn5c4)c3n2)cn1

IC50 [1]: 183 nM
remaining at 0.5 h, 1 µM [2]: 36.7%
SMILES: Cn1cc(-c2cnc3nnn(Cc4ccn5nccc5c4)c3n2)cn1

IC50 [1]: 203 nM
SMILES: N#Cc1ccc(-c2cnc3nnn(Cc4ccc5nccn5c4)c3n2)cn1

IC50 [1]: 425 nM
SMILES: Cn1cc(-c2cnc3nnn(Cc4ccc5ncnn5c4)c3n2)cn1

IC50 [1]: 116 nM
SMILES: Fc1ccc(-c2cnc3nnn(Cc4ccc5nccn5c4)c3n2)cc1

IC50 [1]: 66 nM
remaining at 0.5 h, 1 µM [2]: 102%
SMILES: Cn1cc(-c2cnc3nnn(Cc4n[nH]c5ncccc45)c3n2)cn1

IC50 [1]: 177 nM
remaining at 0.5 h, 1 µM [2]: 23.5%
SMILES: Cn1cc(-c2cnc3nnn(Cc4cc5cnccc5s4)c3n2)cn1

IC50 [5]: > 1000 nM
SMILES: Cn1cc(-c2cnc3nnn(Cc4ccc5ncccc5c4)c3c2)cn1

Continued, compound first:

SMILES: FC(F)(F)Cn1cc(-c2cnc3nnn(Cc4ccn5nccc5c4)c3n2)cn1
IC50 [1]: 77 nM
remaining at 0.5 h, 1 µM [2]: 63.6%

SMILES: C[C@H](c1ccc2nccn2c1)n1nnc2ncc(-c3cnn(C)c3)nc21
IC50 [5]: 32 nM
IC50 [6]: 32 nM
IC50 [1]: 113 nM

SMILES: FC(F)(F)Cn1cc(-c2cnc3nnn(Cc4n[nH]c5ncccc45)c3n2)cn1
IC50 [1]: 70 nM
remaining at 0.5 h, 1 µM [2]: 83%

SMILES: N#Cc1ccc(-c2cnc3nnn(Cc4n[nH]c5ncccc45)c3n2)cn1
IC50 [1]: 172 nM

SMILES: C[C@@H](c1ccn2nccc2c1)n1nnc2ncc(-c3cnn(CCO)c3)nc21
IC50 [1]: 16 nM

SMILES: OCCn1cc(-c2cnc3nnn(Cc4c[nH]c5ncccc45)c3n2)cn1
IC50 [1]: 25 nM
remaining at 0.5 h, 1 µM [2]: 82.6%

SMILES: C[C@@H](c1ccc2nccn2c1)n1nnc2ncc(-c3cnn(C)c3)nc21 [SAVOLITINIB]
IC50 [5]: 5 nM
IC50 [6]: 3 nM
IC50 [1]: 6 nM
clearance [7]: 11 mL/min/kg
Vd [8]: 1.2 L/kg
half-life [9]: 1.7 h
Cmax [10]: 4950 ng/mL
AUC(0-t) at 8 h [11]: 5590 ng·h/mL
bioavailability [12]: 27.2%
inhibition in vivo at 1 mg/kg [13]: 52.8%
inhibition in vivo at 2.5 mg/kg [14]: 76.6%
inhibition in vivo at 10 mg/kg [15]: 92.8%
solubility [3]: 0.02 mg/mL (≈ 0.0579 mM)
solubility [4]: 31.8 mg/mL (≈ 92.1 mM)
remaining at 1 h [16]: 99.1%
remaining at 1 h [17]: 99.7%
inhibition in vivo at 3 mg/kg [18]: 84.7%
TGI [19]: Dose-dependent effect
Activity [20]: Non-toxic

SMILES: OCCn1cc(-c2cnc3nnn(Cc4n[nH]c5ncccc45)c3n2)cn1
IC50 [1]: 287 nM

SMILES: OCCn1cc(-c2cnc3nnn(Cc4ccc5nccn5c4)c3n2)cn1
IC50 [1]: 184 nM
